Only some compounds are listed: those with a hit (about 4% of all), similar ones and a draw of the others.
TAAR1 antagonist – human TAAR1 antagonists, primary screen, Fluo-8 calcium fluorescence, CHO RD-HGA16 cells. inhibition, % at 3 µM. AID 624466, 2012. antagonist. 360,000 tested, 1.5% active. Trace amine-associated receptor 1 (Homo sapiens), Q96RJ0;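 active means inhibition above a per-plate cutoff, the mean inhibition of test compounds on that plate plus 3 SD, cut at about 49% in these data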;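 further: 0% = DMSO plus EC80 beta-PEA response and 100% = DMSO alone without agonist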
Target sequence (Q96RJ0 whole entry, looked up): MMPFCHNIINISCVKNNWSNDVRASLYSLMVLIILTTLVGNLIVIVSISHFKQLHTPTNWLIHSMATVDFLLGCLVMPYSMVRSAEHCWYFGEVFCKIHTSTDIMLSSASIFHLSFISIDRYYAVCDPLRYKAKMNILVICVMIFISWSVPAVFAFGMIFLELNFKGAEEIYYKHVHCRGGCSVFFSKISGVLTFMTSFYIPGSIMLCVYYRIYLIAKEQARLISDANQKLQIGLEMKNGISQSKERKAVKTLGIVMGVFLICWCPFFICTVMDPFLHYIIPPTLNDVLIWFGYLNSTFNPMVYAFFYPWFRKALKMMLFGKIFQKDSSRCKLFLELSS
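Test system: RD-HGA16 CHO cells with stable hTAAR1 and Gα16 / Probe or stimulus: EC80 β-phenethylamine stimulus / Times: seeding 17-24 h prior, 75-min 37 °C, 30-min RT dye loading / Detection: Fluo-8 calcium-sensitive fluorescence / Read-out basis: % inhibition scaled between DMSO and EC80 PEA controls / Repeats: singlicate, one well per test compound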
OX1R antag-1 – OX1R (HCRTR1) antagonists, primary screen, fluorescence, CHO/OX1R cells, Fluo-8 calcium, orexin A | Orexin/Hypocretin receptor type 1 (Homo sapiens), O43613 | inhibition, % at 5 µM | Fluo-8 calcium fluorescence | AID 434989, 2010 | 330,000 tested, 0.43% active;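 active means inhibition above its plate's threshold, mean inhibition of all tested compounds on the plate plus 3 SD, cut at about 37% in these data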;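 further: 0% = orexin A challenge wells and 100% = SB-334867-A antagonist wells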
Target sequence (O43613 whole entry, looked up): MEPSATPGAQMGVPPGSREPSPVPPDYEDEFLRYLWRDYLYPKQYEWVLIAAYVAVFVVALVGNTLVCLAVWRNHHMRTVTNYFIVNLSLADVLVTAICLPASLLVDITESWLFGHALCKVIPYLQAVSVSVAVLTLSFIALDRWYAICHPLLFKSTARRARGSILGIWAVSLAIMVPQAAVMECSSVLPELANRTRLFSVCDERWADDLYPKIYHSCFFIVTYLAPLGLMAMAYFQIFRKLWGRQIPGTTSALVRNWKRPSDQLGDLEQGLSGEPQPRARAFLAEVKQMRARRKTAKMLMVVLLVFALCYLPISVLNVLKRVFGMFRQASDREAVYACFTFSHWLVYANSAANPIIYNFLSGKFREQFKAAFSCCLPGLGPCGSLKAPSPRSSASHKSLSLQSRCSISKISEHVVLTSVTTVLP
TAAR1 ag – human TAAR1 agonists, primary screen, Fluo-8 calcium fluorescence, CHO RD-HGA16 cells; vehicle wells 0%, saturating PEA agonist 100%; activation, % at 3 µM; AID 624467, 2012; Trace amine-associated receptor 1 (Homo sapiens), Q96RJ0; 360,000 tested, 0.99% active;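 active means activation above the mean activation of all test compounds in the run plus 3 SD, cut at about 38% in these data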
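Test system: RD-HGA16 (CHO) cells co-expressing Gα16 and hTAAR1 / Benchmarks: DMSO vehicle as 0%, PEA at EC100 as 100% / Repeats: no replicates (n 1) / Measure: % activation from peak over basal fluorescence ratio, DMSO-to-PEA scaled / Timing: 17-24 h plating, Fluo-8 75 min 37 °C, 30 min RT / Technique: kinetic Fluo-8 calcium fluorescence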
OX1R antag-2 – antagonists of human orexin 1 receptor (OX1R); 330,000 tested, 1.8% active; Orexin/Hypocretin receptor type 1 (Homo sapiens), O43613; inhibition, % at 6.6 µM; OX1R-expressing cells, FRET antagonist read-out; in the data active means inhibition mostly above about 38%, no sharp cut-off; inactive means mostly below about 40%;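 further: 0% = agonist challenge alone and 100% = reference antagonist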
CHO parental Ca – ATP-evoked calcium signal inhibitors, parental CHO, primary screen, counter-screen for OX1R antagonist project, cell-based, fluorescence, Fluo-8 calcium dye; parental CHO-K1, ATP-induced calcium, Fluo-8 fluorescence; inhibition, % at 5.6 µM; AID 463079, 2010; 330,000 tested, 0.63% active;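 active means inhibition above that plate's mean sample inhibition plus 3 SD, cut at about 26% in these data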;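 further: 0% = ATP-challenged DMSO wells and 100% = DMSO wells without ATP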
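Material: parental CHO cells / Compound: single nominal dose of 5.6 µM per compound / Signal: Fluo-8 fluorescence / Replicates: singlicate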
TAAR1 ag confirm – human TAAR1 agonists, retest of hits, confirmation, Fluo-8 calcium fluorescence, CHO RD-HGA16 cells | activation, % at 3 µM | scaled: DMSO 0%, maximal phenethylamine 100% | 2,400 tested, 82% active | shares compounds with TAAR1 ag;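 active means activation above a cutoff set at the run's mean compound activation plus 3 SD, cut at about 39% in these data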
Ga16 ag counter – nonselective calcium mobilization agonists, CHO-Ga16 cells, counter-screen for hTAAR1 agonist project, cell-based, fluorescence, CHO-Ga16 parental line; shares compounds with TAAR1 ag; Fluo-8 calcium fluorescence; normalized to maximal ATP response, DMSO zero; activation, % at 3 µM; 2,400 tested, 50% active;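 active means activation above the run cutoff, the mean activation over all tested wells plus 3 SD, cut at about 12% in these data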;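 further: 0% = DMSO wells and 100% = maximal ATP response on the peak over basal ratio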
TAAR1 desens – TAAR1 desensitization by agonist hits, confirmation, counter-screen for TAAR1 agonist project, cell-based, fluorescence, tachyphylaxis; shares compounds with TAAR1 ag; CHO RD-HGA16 hTAAR1, Fluo-8 calcium, beta-PEA response inhibition; inhibition, % at 3 µM; 2,400 tested, 46% active;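 active means inhibition above the run cutoff, the mean inhibition of all test compounds plus 3 SD, cut at about 49% in these data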;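 further: beta-PEA stimulus applied at its EC80; loss of beta-PEA calcium signal after compound pretreatment read as receptor desensitization; 0% = DMSO with beta-PEA at EC80 and 100% = DMSO alone without agonist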
Ga16 antag count – inhibition of ATP-evoked calcium response in CHO-Ga16 cells, counter-screen for TAAR1 agonist project, cell-based, fluorescence | shares compounds with TAAR1 ag | CHO-Ga16 ATP-induced calcium, Fluo-8 fluorescence | inhibition, % at 3 µM | 2,400 tested, 39% active | AID 651952, 2012;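 active means inhibition above the plate's mean compound inhibition plus 3 SD, computed per plate, cut at about 22% in these data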;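 further: 0% = EC80 ATP with DMSO and 100% = DMSO wells without ATP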
* hit, by the source's call; nt = no result given; ! = not active in a repeat.

SMILES	TAAR1 antagonist	OX1R antag-1	TAAR1 ag	OX1R antag-2	CHO parental Ca	TAAR1 ag confirm	Ga16 ag counter	TAAR1 desens	Ga16 antag count
Nc1sccc1C(=O)N1CCN(c2ccccc2)CC1	2.9	nt	1.0	nt	nt	nt	nt	nt	nt
CNCCc1ccccn1	58.4*	1.0	81.5*	11.9	2.0	91.7*	0.4	82.0*	3.9
Cc1ccc(NC2=C/C(=N\S(=O)(=O)c3cccs3)c3ccccc3C2=O)c(C)c1	nt	-21.8	nt	61.5	-34.5	nt	nt	nt	nt
Cc1cc(N2CCN(C(=O)OC(C)(C)C)C[C@H]2C)ccc1N1CC[C@@H](O)C1	-11.3	nt	4.7	nt	nt	nt	nt	nt	nt
COCC#Cc1ccc2c(c1)O[C@@H](CN(C)S(=O)(=O)c1cccc(F)c1)[C@@H](C)CN([C@H](C)CO)S2(=O)=O	-7.3	nt	0.9	nt	nt	nt	nt	nt	nt
COc1ccc(-c2cc(C3CCN(Cc4ccc([N+](=O)[O-])cc4)CC3)[nH]n2)cc1	-6.3	-16.7	48.5*	1.6	-27.9	39.8*	17.8*	3.0	14.9
COc1ccc(NC(=S)N(CCCOC(C)C)C2CCN(C(C)=O)CC2)cc1Cl	4.6	-13.3	1.9	8.7	-17.1	nt	nt	nt	nt
CCN(CCn1cccn1)C(=O)CC1C(=O)NCCN1CCc1ccccc1 (stereo not given)	29.7	-12.4	77.7*	17.9	-10.9	93.4*	1.7	82.1*	2.1
Cc1cc(C(=O)CSc2nnnn2C)c(C)n1-c1cccc(F)c1	2.7	-3.8	10.3	10.4	-6.7	nt	nt	nt	nt
NC(Cc1ccc(F)cc1)c1csc(Nc2ccc(S(N)(=O)=O)cc2)n1 (stereo not given)	18.5	nt	61.3*	nt	nt	76.4*	7.4	52.8*	7.4
c1ccc(CC2CCCNC2)cc1 (stereo not given)	18.5	-9.5	43.7*	15.1	3.0	60.9*	-0.5	32.7	7.4
CCCCCCN1C[C@@H](n2cc(COC(=O)c3ccccc3)nn2)[C@H](O)C[C@@H]1c1ccc(OC)cc1	16.1	nt	4.0	nt	nt	nt	nt	nt	nt
O=C(CN1CCN(c2ccccc2)CC1)Nc1ccccc1C(=O)NCCc1ccccc1	87.9*	nt	76.3*	nt	nt	81.9*	7.1	75.1*	32.0*
Cc1nn(C(C)(C)C)c(OC(=O)c2ccco2)c1Sc1ccccc1	13.7	-9.0	2.8	22.4	-6.9	nt	nt	nt	nt
CCN(CC)C(=O)c1ncn2c1C(=O)N[C@H](C)C2	-8.2	nt	1.3	nt	nt	nt	nt	nt	nt
COc1ccc(C(C)=O)cc1CC(=O)Nc1cccc(S(=O)(=O)N2CCOCC2)c1	-14.2	-18.4	4.8	-1.4	-6.5	nt	nt	nt	nt
O=C(Nc1ccncc1)Nc1ccc(F)cc1F	-12.9	-1.0	46.6*	10.4	-5.8	71.2*	1.3	15.6	-2.8
CC1CCCN(CCC(=O)c2ccccc2)C1 (stereo not given)	25.3	nt	71.9*	nt	nt	85.2*	4.2	39.5	4.9
CCC(C)[C@H]1CNCCN1CCc1cc(C(F)(F)F)cc(C(F)(F)F)c1 (stereo not given in full)	-35.6	-18.0	48.6*	12.2	30.0	59.4*	22.5*	3.2	10.0
CCOC(=O)C(NCCc1ccc(F)cc1)(NC(=O)CC)C(F)(F)F (stereo not given)	17.7	-11.6	51.2*	6.0	-17.5	64.0*	5.7	9.7	-3.0
NC(=O)c1c(NC(=O)c2cnccn2)sc2c1CCCC2	-5.7	-22.8	6.5	14.5	-4.4	nt	nt	nt	nt
CC(=NNC(=O)c1ccncc1)c1ccc2ccccc2c1O	76.0*	nt	167.2*	nt	nt	72.2*	153.5*	54.0*	78.5*
CCOC(=O)c1c(S(=O)(=O)NCCc2cccs2)c(C)n(C)c1C	-32.4	2.7	54.9*	8.5	8.4	7.0	1.9	6.8	6.3
COc1ccccc1-c1cccc2c3c([nH]c12)[C@@H]1C[C@H]2[C@@H](C(=O)N1CC3)[C@H](C)ON2C	-2.5	nt	4.6	nt	nt	nt	nt	nt	nt
O=C(O)[C@H]1CCCC[C@H]1C(=O)NCCc1ccccc1	85.2*	-10.7	85.0*	10.3	-6.8	96.8*	5.2	92.0*	5.0
SMILES	TAAR1 antagonist	OX1R antag-1	TAAR1 ag	OX1R antag-2	CHO parental Ca	TAAR1 ag confirm	Ga16 ag counter	TAAR1 desens	Ga16 antag count
CCc1ccc(OCC(=O)NNC(=S)NC(=O)C2CCCCC2)c(Br)c1	42.8	-4.3	79.5*	21.2	-4.7	78.1*	47.1*	61.6*	45.4*
Cc1ccc(S(=O)(=O)n2ccc3c(OCCOCCSCC(NC(=O)OC(C)(C)C)C(=O)O)cccc32)cc1 (stereo not given)	12.0	0.4	2.3	17.5	-1.8	nt	nt	nt	nt
CC(/C=N/n1cnnc1)=C\c1ccccc1	-10.2	0.5	102.0*	15.4	0.3	87.1*	62.9*	30.7	13.8
CC(C)(C)C1=NN(c2ccc([N+](=O)[O-])cc2)C(c2ccccc2)C1 (stereo not given)	34.5	3.4	61.9*	20.3	-15.7	-0.4	0.4	6.0	9.5
COC(=O)C1=C(C)N(C)C(=NCc2ccc(C(F)(F)F)cc2)NC1c1ccc(F)cc1 (stereo not given)	20.4	nt	19.6	nt	nt	nt	nt	nt	nt
COc1ccc(CC(=O)NC(=S)NNC(=O)COc2c(C)cccc2C)cc1	52.5*	-12.7	94.1*	12.8	-2.7	93.1*	61.0*	63.6*	47.1*
O=C1OC(N2CCN(C(=O)c3ccco3)CC2)c2ccccc21 (stereo not given)	10.9	-7.2	51.6*	7.4	-7.2	65.5*	0.4	16.6	8.2
Cn1c(N)c(C(=O)COC(=O)Cc2ccc(Br)cc2)c(=O)n(C)c1=O	-11.8	-6.1	6.7	5.9	-2.3	nt	nt	nt	nt
COc1ccc(-c2cc(C3CCN(CC(O)C(F)(F)F)CC3)[nH]n2)cc1 (stereo not given)	22.6	-4.2	44.4*	2.9	-0.3	76.7*	2.0	54.5*	-2.7
O=C(/C=C/c1ccc(F)cc1)c1cc(Br)ccc1O	-5.1	-27.5	-2.2	6.4	-21.4	nt	nt	nt	nt
CC(C(=O)OCC(=O)c1ccc(Br)cc1)N1C(=O)C2C3C=CC(C3)C2C1=O (stereo not given)	2.3	-20.9	2.7	9.4	-19.8	nt	nt	nt	nt
O=S(=O)(c1ccc(NC(=S)NCCc2ccccc2)cc1)N1CCOCC1	14.6	-2.9	74.2*	16.5	1.4	85.7*	13.0*	65.3*	26.4*
O=C1CC(c2ccccc2)CC(O)=C1C=NCCc1ccccc1 (stereo not given)	27.6	-24.4	66.7*	21.4	-7.2	71.7*	5.7	43.9	15.8

Screening data deposited in PubChem by The Scripps Research Institute Molecular Screening Center.
